This is an account of results in ChEMBL document CHEMBL1153631, “On the role of topoisomerase I in mediating the cytotoxicity of 9-aminoacridine-based anticancer agents” (Bioorg Med Chem Lett, 2009).

Structures are written as SMILES. Active and inactive are the calls of the source. No cut-off for these calls is given here.

Broadly, the EC50 is the concentration that produces a half-maximal response.

The subject of one assay is NCI-H460. Briefly: Cytotoxic activity against human H460 cells after 48 hrs by fluorescent resazurin dye assay. It is filed as functional, cell-based. Conditions: NCI-H460, 48 h. A general note: Resazurin is reduced to fluorescent resorufin, in cell work by metabolically active cells.
As for `CN1CCN(C(=O)c2ccc3c(NC4CCN(Cc5ccccc5)CC4)c4ccccc4nc3c2)CC1`, the midpoint of the response, the EC50, lay at 38.5 µM.
On the same count and under the same terms, with `CN1CCN(C(=O)c2cccc3c(NCCc4c[nH]c5ccccc45)c4ccccc4nc23)CC1` the figure was 16 µM.
The same measure, in the same setting: the figure for `CN1CCN(C(=O)c2ccc3c(NCCc4c[nH]c5ccccc45)c4ccccc4nc3c2)CC1` is 31.8 µM; for `CCN(CC)C(=O)c1ccc2c(NCCc3c[nH]c4ccccc34)c3ccccc3nc2c1` it is 18.8 µM.

Another assay deals with T1, DNA topoisomerase 1 (Homo sapiens) (UniProt P11387).
T1 sequence (whole entry): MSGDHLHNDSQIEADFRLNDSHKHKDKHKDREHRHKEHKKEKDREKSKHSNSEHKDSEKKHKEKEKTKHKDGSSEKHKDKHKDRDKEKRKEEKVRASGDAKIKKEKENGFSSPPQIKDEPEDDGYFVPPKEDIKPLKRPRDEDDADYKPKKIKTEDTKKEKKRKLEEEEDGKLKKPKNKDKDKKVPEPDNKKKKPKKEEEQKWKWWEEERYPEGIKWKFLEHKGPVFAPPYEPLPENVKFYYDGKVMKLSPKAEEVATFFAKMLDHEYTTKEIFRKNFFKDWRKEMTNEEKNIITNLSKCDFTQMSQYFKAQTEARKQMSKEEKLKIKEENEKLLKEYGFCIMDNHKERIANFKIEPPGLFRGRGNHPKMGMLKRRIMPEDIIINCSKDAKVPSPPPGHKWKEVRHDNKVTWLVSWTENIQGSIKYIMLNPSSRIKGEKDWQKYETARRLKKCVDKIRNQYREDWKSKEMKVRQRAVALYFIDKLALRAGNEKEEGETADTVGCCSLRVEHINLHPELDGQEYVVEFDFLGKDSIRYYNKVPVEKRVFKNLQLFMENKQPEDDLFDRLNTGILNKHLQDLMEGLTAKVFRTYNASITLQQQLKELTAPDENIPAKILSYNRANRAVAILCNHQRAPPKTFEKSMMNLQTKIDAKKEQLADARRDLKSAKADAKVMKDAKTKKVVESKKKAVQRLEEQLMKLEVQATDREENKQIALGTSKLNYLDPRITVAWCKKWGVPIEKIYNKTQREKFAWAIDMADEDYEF
Briefly: Induction of covalent topoisomerase 1-DNA adduct stabilization in human MIA PaCa cells at 100 uM after 1 hr by ICE assay. It counts as cell-based.
Settings: not given
The essentials: (§1)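 MiaPACA cells exposed to 20 or 100 μM agent for 1 h at 37 °C (vehicle 0.1% DMSO), then lysed with sarkosyl for the ICE bioassay. CsCl-purified DNA-positive gradient fractions were immunoblotted for topoisomerase I. Four independent experiments.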
Turning to `CN1CCN(C(=O)c2ccc3c(NC4CCN(Cc5ccccc5)CC4)c4ccccc4nc3c2)CC1`, the outcome was Active.

The next assay addresses T1, DNA topoisomerase 1 (Homo sapiens). Briefly: Inhibition of human topoisomerase 1-mediated relaxation of supercoiled plasmid O6#7 DNA at 8 uM after 30 mins by gel electrophoresis.
Settings: not given
The procedure, abridged:
(§2)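 Supercoiled plasmid incubated with 2 units topoisomerase I and test agent at 8 μM or at a final 50 or 100 μM. A no-enzyme lane was included. Supercoiled and relaxed DNA bands were resolved on a gel. Four experiments.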
Regarding `COc1ccc2c(c1)-c1nn(CCCN(C)C)c3ccc([N+](=O)[O-])c(c13)N2`, the result was Active.

Tested on in a further assay: not listed separately
As to the kind of experiment: Cytotoxic activity against human OCL3 cells after 48 hrs by fluorescent resazurin dye assay. It is filed as functional, cell-based. Conditions: OCL3, 48 h.
`CN1CCN(C(=O)c2ccc3c(NC4CCN(Cc5ccccc5)CC4)c4ccccc4nc3c2)CC1` yielded an EC50 of 20.3 µM. This counts as double-digit micromolar.
Same read-out and setting: the figure for `CN1CCN(C(=O)c2cccc3c(NCCc4c[nH]c5ccccc45)c4ccccc4nc23)CC1` is 39.8 µM; for `CN1CCN(C(=O)c2ccc3c(NCCc4c[nH]c5ccccc45)c4ccccc4nc3c2)CC1` it is 15.3 µM; for `CCN(CC)C(=O)c1ccc2c(NCCc3c[nH]c4ccccc34)c3ccccc3nc2c1` it is 18.3 µM.

The target of a further assay is T1, DNA topoisomerase 1 (Homo sapiens). As to the kind of experiment: Induction of covalent human topoisomerase 1-plasmid O6#7 DNA adduct stabilization assessed as appearance of nicked plasmid at 100 uM by agarose gel electrophoresis.
Settings: not given
The essentials: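 Supercoiled plasmid aliquots incubated 30 min at 37 °C with nuclear extract containing 50 units topoisomerase I and test agent at 1.6 μM or 100 μM; the DNA products were then examined.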
With `CN1CCN(C(=O)c2ccc3c(NC4CCN(Cc5ccccc5)CC4)c4ccccc4nc3c2)CC1`, the result was Active.

A further assay has the same target. As to the kind of experiment: Induction of covalent topoisomerase 1-DNA adduct stabilization in human MIA PaCa cells at 20 uM after 1 hr by ICE assay. It counts as cell-based. Conditions: 100 uM, in the assay text read “100 uM” for “20 uM”. The essentials: as §1
Consider `CN1CCN(C(=O)c2cccc3c(NCCc4c[nH]c5ccccc45)c4ccccc4nc23)CC1`, for which the outcome was Active.
For `CCN(CC)C(=O)c1ccc2c(NCCc3c[nH]c4ccccc34)c3ccccc3nc2c1`, the outcome was Active.

For the next assay, the system named is REH. Briefly: Cytotoxic activity against human REH cells after 48 hrs by fluorescent resazurin dye assay. It counts as functional, cell-based.
Settings: not given
`CN1CCN(C(=O)c2ccc3c(NC4CCN(Cc5ccccc5)CC4)c4ccccc4nc3c2)CC1`: the EC50 was determined as 21 µM.
`CN1CCN(C(=O)c2cccc3c(NCCc4c[nH]c5ccccc45)c4ccccc4nc23)CC1` had an EC50 of 19.7 µM.
The molecule `CN1CCN(C(=O)c2ccc3c(NCCc4c[nH]c5ccccc45)c4ccccc4nc3c2)CC1` had an EC50 of 4.1 µM. Compared with the last molecule, the EC50 is about 4.8-fold lower.
Same read-out and setting: with `CCN(CC)C(=O)c1ccc2c(NCCc3c[nH]c4ccccc34)c3ccccc3nc2c1` the figure was 15.5 µM.

In the next assay the test system is HeLa. Briefly: Cytotoxicity against human HeLa cells at 10 to 40 uM by coomassie blue assay in presence of topoisomerase 1-directed siRNA.
Settings: not given
Regarding `CC[C@@]1(O)C(=O)OCc2c1cc1n(c2=O)Cc2cc3ccccc3nc2-1`, the outcome was inactive.
For `CN1CCN(C(=O)c2ccc3c(NC4CCN(Cc5ccccc5)CC4)c4ccccc4nc3c2)CC1`, the outcome was Active.

The subject of the next assay is DU-145. As to the kind of experiment: Cytotoxic activity against human DU145 cells after 48 hrs by fluorescent resazurin dye assay. The following applies: DU-145, 48 h. It is filed as functional, cell-based.
For `CN1CCN(C(=O)c2ccc3c(NC4CCN(Cc5ccccc5)CC4)c4ccccc4nc3c2)CC1`, a half-maximal response (EC50) required 32.4 µM. This lies in the double-digit micromolar range.
Still for that read-out and setting: the figure for `CN1CCN(C(=O)c2cccc3c(NCCc4c[nH]c5ccccc45)c4ccccc4nc23)CC1` is 37.2 µM; for `CN1CCN(C(=O)c2ccc3c(NCCc4c[nH]c5ccccc45)c4ccccc4nc3c2)CC1` it is 16.6 µM; for `CCN(CC)C(=O)c1ccc2c(NCCc3c[nH]c4ccccc34)c3ccccc3nc2c1` it is 11.9 µM.

For another assay, the system named is SK-MEL. As to the kind of experiment: Cytotoxic activity against human SK-MEL cells after 48 hrs by fluorescent resazurin dye assay. It is filed as functional, cell-based.
Settings: not given
`CN1CCN(C(=O)c2ccc3c(NC4CCN(Cc5ccccc5)CC4)c4ccccc4nc3c2)CC1`: the EC50 was determined as 14.6 µM.
Still for that read-out and setting: the figure for `CN1CCN(C(=O)c2cccc3c(NCCc4c[nH]c5ccccc45)c4ccccc4nc23)CC1` is 16.7 µM; for `CN1CCN(C(=O)c2ccc3c(NCCc4c[nH]c5ccccc45)c4ccccc4nc3c2)CC1` it is 5.3 µM.
The same measure, in the same setting: with `CCN(CC)C(=O)c1ccc2c(NCCc3c[nH]c4ccccc34)c3ccccc3nc2c1` the figure was 16 µM.

Tested on in another assay: not listed separately
As to the kind of experiment: Cytotoxic activity against human SU-8686 cells after 48 hrs by fluorescent resazurin dye assay. It counts as functional, cell-based. Conditions: SU.86.86, 48 h.
Regarding `CN1CCN(C(=O)c2ccc3c(NC4CCN(Cc5ccccc5)CC4)c4ccccc4nc3c2)CC1`, it took 21.2 µM to reach a half-maximal effect (EC50). This counts as double-digit micromolar.
Still for that read-out and setting: the figure for `CN1CCN(C(=O)c2cccc3c(NCCc4c[nH]c5ccccc45)c4ccccc4nc23)CC1` is 6.8 µM; for `CN1CCN(C(=O)c2ccc3c(NCCc4c[nH]c5ccccc45)c4ccccc4nc3c2)CC1` it is 16.3 µM.
The same measure, in the same setting: with `CCN(CC)C(=O)c1ccc2c(NCCc3c[nH]c4ccccc34)c3ccccc3nc2c1` the figure was 16.2 µM.

Tested on in the next assay: not listed separately
Briefly: Cytotoxic activity against mouse Hepa-1c1c7 cells after 48 hrs by fluorescent resazurin dye assay. It is filed as functional, cell-based. Conditions: Hepa-1c1c7, 48 h.
`CN1CCN(C(=O)c2ccc3c(NC4CCN(Cc5ccccc5)CC4)c4ccccc4nc3c2)CC1` gave an EC50 of 26.9 µM.
`CN1CCN(C(=O)c2cccc3c(NCCc4c[nH]c5ccccc45)c4ccccc4nc23)CC1`: the EC50 came to 55.9 µM.
Molecule `CN1CCN(C(=O)c2ccc3c(NCCc4c[nH]c5ccccc45)c4ccccc4nc3c2)CC1` gave an EC50 of 24.8 µM.
The same measure, in the same setting: with `CCN(CC)C(=O)c1ccc2c(NCCc3c[nH]c4ccccc34)c3ccccc3nc2c1` the figure was 11.2 µM.

In the next assay the test system is HCT-116. As to the kind of experiment: Cytotoxic activity against human HCT116 cells after 48 hrs by fluorescent resazurin dye assay. The following applies: HCT-116, 48 h. It counts as functional, cell-based.
The molecule `CN1CCN(C(=O)c2ccc3c(NC4CCN(Cc5ccccc5)CC4)c4ccccc4nc3c2)CC1` showed a concentration giving a half-maximal response (EC50) of 29.2 µM.
Same read-out and setting: with `CN1CCN(C(=O)c2cccc3c(NCCc4c[nH]c5ccccc45)c4ccccc4nc23)CC1` the figure was 29 µM; with `CN1CCN(C(=O)c2ccc3c(NCCc4c[nH]c5ccccc45)c4ccccc4nc3c2)CC1`, 27.6 µM; with `CCN(CC)C(=O)c1ccc2c(NCCc3c[nH]c4ccccc34)c3ccccc3nc2c1`, 11.2 µM.

For the next assay, the target named is T1, DNA topoisomerase 1 (Homo sapiens). Briefly: Inhibition of human topoisomerase 1-mediated relaxation of supercoiled plasmid O6#7 DNA at 100 uM after 30 mins by gel electrophoresis.
Settings: not given
The procedure, abridged:
as §2
`CN1CCN(C(=O)c2ccc3c(NC4CCN(Cc5ccccc5)CC4)c4ccccc4nc3c2)CC1`: the result was inactive.
The same measure, in the same setting: the entry for `CN1CCN(C(=O)c2cccc3c(NCCc4c[nH]c5ccccc45)c4ccccc4nc23)CC1` is “inactive”; for `CN1CCN(C(=O)c2ccc3c(NCCc4c[nH]c5ccccc45)c4ccccc4nc3c2)CC1` it is “inactive”; for `CCN(CC)C(=O)c1ccc2c(NCCc3c[nH]c4ccccc34)c3ccccc3nc2c1` it is “inactive”.

The test system of another assay is MCF7. As to the kind of experiment: Cytotoxic activity against human MCF7 cells after 48 hrs by fluorescent resazurin dye assay. It counts as functional, cell-based. The following applies: MCF7, 48 h.
As for `CN1CCN(C(=O)c2ccc3c(NC4CCN(Cc5ccccc5)CC4)c4ccccc4nc3c2)CC1`, a half-maximal response (EC50) required 25.7 µM.
In turn, `CN1CCN(C(=O)c2cccc3c(NCCc4c[nH]c5ccccc45)c4ccccc4nc23)CC1` had an EC50 of 37.2 µM.
`CN1CCN(C(=O)c2ccc3c(NCCc4c[nH]c5ccccc45)c4ccccc4nc3c2)CC1` gave an EC50 of 19.2 µM. This EC50 lies about 1.9-fold lower than the previous one.
In turn, `CCN(CC)C(=O)c1ccc2c(NCCc3c[nH]c4ccccc34)c3ccccc3nc2c1` displayed an EC50 of 13.5 µM.
